# Laboratory results: ChEMBL document CHEMBL3352378, “Novel carbazole inhibits phospho-STAT3 through induction of protein-tyrosine phosphatase PTPN6” (J Med Chem, 2014)
# Active and inactive are the calls of the source. The rule behind the calls is not given here.
# Tests used:
# [1] = target: Tyrosine-protein phosphatase non-receptor type 6 (Homo sapiens) (UniProt P29350); assay: Induction of PTPN6 in human SUM149PT cells assessed as inhibition of STAT3 phosphorylation at 3 uM after 16 hrs by Western blotting analysis in presence of pervanadate; format: cell-based
# Outline: (§1)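 HS578T and SUM149PT cells treated for 16 h without or with increasing pervanadate as a phosphatase inhibitor; JAK1/2 inhibitor CP690550 run in parallel. Lysates immunoblotted for phospho-STAT3 (Y705), with β-actin as loading control.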
# [2] = target: Tyrosine-protein phosphatase non-receptor type 6 (Homo sapiens) (UniProt P29350); assay: Induction of PTPN6 in human Hs578T cells assessed as inhibition of STAT3 phosphorylation at 3 uM after 16 hrs by Western blotting analysis in presence of pervanadate; format: cell-based; conditions: Hs-578T; outline: as §1
# Sequence of Tyrosine-protein phosphatase non-receptor type 6 (Homo sapiens) (P29350 whole entry): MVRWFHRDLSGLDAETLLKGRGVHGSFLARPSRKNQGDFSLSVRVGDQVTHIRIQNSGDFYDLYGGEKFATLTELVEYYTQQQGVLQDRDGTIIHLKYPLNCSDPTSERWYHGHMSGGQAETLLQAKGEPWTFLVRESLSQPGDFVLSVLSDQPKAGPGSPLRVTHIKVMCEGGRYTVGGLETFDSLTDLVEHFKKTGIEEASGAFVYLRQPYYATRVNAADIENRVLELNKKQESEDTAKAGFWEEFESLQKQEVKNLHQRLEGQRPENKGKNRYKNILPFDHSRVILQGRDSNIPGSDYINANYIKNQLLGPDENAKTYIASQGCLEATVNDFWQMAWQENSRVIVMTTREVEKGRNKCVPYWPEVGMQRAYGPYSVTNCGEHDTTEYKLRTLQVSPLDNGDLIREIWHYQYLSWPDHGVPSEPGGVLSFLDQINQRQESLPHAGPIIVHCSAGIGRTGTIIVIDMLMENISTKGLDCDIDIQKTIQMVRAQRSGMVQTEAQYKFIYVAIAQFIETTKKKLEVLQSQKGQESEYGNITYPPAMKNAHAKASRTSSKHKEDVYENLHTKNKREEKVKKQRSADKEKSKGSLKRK
structure (smiles),measurement,setting,value
C[C@@H]1CCN(C(=O)CC#N)C[C@@H]1N(C)c1ncnc2[nH]ccc12,inhibition,[1],Active
same,inhibition,[2],Active
